How the values were obtained:
Type in all cases: functional
RXF 393 [1] = experiment: Antiproliferative activity against human RXF393 cells assessed as cell growth at 10 uM; settings: read-out: Activity
Method in brief: (§1)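 NCI 60 cell line panel, single-dose screen (10^-5 M) run by the developmental therapeutics program protocol. Results are given as growth percent of treated cells relative to untreated control cells for each line.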

BT-549 = experiment: Growth inhibition of human BT549 cells
Method in brief: (§2)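 NCI 60 cancer cell line screen run per the Developmental Therapeutics Program protocol. Dose–response curves were plotted against log10 drug concentration for each cell line within its subpanel, and mean graph midpoint values were calculated.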

LOX IMVI [2] = experiment: Growth inhibition of human LOXIMVI cells; method in brief: as §2
HCT-116 [3] = experiment: Growth inhibition of human HCT116 cells; method in brief: as §2
UACC-257 = experiment: Antiproliferative activity against human UACC257 cells assessed as cell growth at 10 uM; settings: read-out: Activity
Method in brief: (§3)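 NCI 60 cell line panel, single dose (10^-5 M), run per the Developmental Therapeutics Program protocol (one dose mean graph). Each result is the growth percentage of treated cells relative to untreated control cells.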

[4] = Growth inhibition of human […] cells
Method in brief: (§4)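 Assayed in the NCI 60 human cancer cell line panel under the Developmental Therapeutics Program protocol. For each line, dose–response curves were plotted against log10 drug concentration. In the one-dose screen at 10^-5 M, growth was given as percent of untreated control cells, and mean graph midpoint values were averaged.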

SK-OV-3 = experiment: Growth inhibition of human SKOV3 cells; method in brief: as §4
UO-31 = experiment: Growth inhibition of human UO31 cells; method in brief: as §4
SN12C = experiment: Antiproliferative activity against human SN12C cells assessed as cell growth at 10 uM; settings: read-out: Activity; method in brief: as §1
HOP-62 = experiment: Growth inhibition of human HOP62 cells; method in brief: as §2
CAKI-1 [5] = experiment: Growth inhibition of human Caki1 cells; method in brief: as §2
EKVX = experiment: Growth inhibition of human EKVX cells; method in brief: as §2
T47D = experiment: Antiproliferative activity against human T47D cells assessed as cell growth at 10 uM; settings: read-out: Activity; method in brief: as §3
NCI-H522 = experiment: Growth inhibition of human NCI-H522 cells; method in brief: as §2
HL-60(TB) = experiment: Antiproliferative activity against human HL-60(TB) cells assessed as cell growth at 10 uM; settings: read-out: Activity
Method in brief: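 NCI Developmental Therapeutics Program 60-cell-line one-dose screen at 10^-5 M. Readout is growth percentage of treated cells relative to untreated control cells.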

[6] = Antiproliferative activity against human RPMI8266 cells assessed as cell growth at 10 uM; settings: read-out: Activity; method in brief: as §1
SF-539 = experiment: Growth inhibition of human SF539 cells; method in brief: as §4
786-0 = experiment: Growth inhibition of human 786-0 cells; method in brief: as §2
A498 = experiment: Antiproliferative activity against human A498 cells assessed as cell growth at 10 uM; settings: read-out: Activity; method in brief: as §1
[7] = Cytotoxicity against human H1299 cells at 100 uM after 48 hrs by MTT assay; settings: NCI-H1299, 48 h
Method in brief: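 H1299 non-small cell lung cancer cells were grown in RPMI 1640 with 10% FBS, penicillin and streptomycin at 37 °C under 5% CO2. About 2 × 10³ cells per well were seeded and left 24 h. Compounds were dissolved fresh in DMSO, diluted into complete medium and applied for 48 h. MTT was then added for 4 h at 37 °C, followed by lysis buffer (20% SDS, 50% DMF) for 16 h, and absorbance was read at 550 nm.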

LOX IMVI [8] = experiment: Antiproliferative activity against human LOXIMVI cells assessed as cell growth at 10 uM; settings: read-out: Activity; method in brief: as §1
U-251 = experiment: Growth inhibition of human U251 cells; method in brief: as §4
RXF 393 [9] = experiment: Growth inhibition of human RXF393 cells; method in brief: as §4
KM12 = experiment: Growth inhibition of human KM12 cells; method in brief: as §2
PC-3 = experiment: Growth inhibition of human PC3 cells; method in brief: as §4
A549 = experiment: Antiproliferative activity against human A549 cells assessed as cell growth at 10 uM; settings: read-out: Activity; method in brief: as §1
SR = experiment: Antiproliferative activity against human SR cells assessed as cell growth at 10 uM; settings: read-out: Activity; method in brief: as §3
HCT-116 [10] = experiment: Antiproliferative activity against human HCT116 cells assessed as cell growth at 10 uM; settings: read-out: Activity; method in brief: as §1
SF-268 = experiment: Antiproliferative activity against human SF268 cells assessed as cell growth at 10 uM; settings: read-out: Activity; method in brief: as §1
Malme-3M = experiment: Antiproliferative activity against human MALME-3M cells assessed as cell growth at 10 uM; settings: read-out: Activity; method in brief: as §1
OVCAR-4 = experiment: Growth inhibition of human OVCAR4 cells; method in brief: as §2
HOP-92 = experiment: Growth inhibition of human HOP92 cells; method in brief: as §2
ACHN [11] = experiment: Antiproliferative activity against human ACHN cells assessed as cell growth at 10 uM; settings: read-out: Activity; method in brief: as §1
OVCAR-3 = experiment: Growth inhibition of human OVCAR-3 cells; method in brief: as §2
[12] = Growth inhibition of human Hs 578T cells; method in brief: as §2
OVCAR-8 = experiment: Antiproliferative activity against human OVCAR8 cells assessed as cell growth at 10 uM; settings: read-out: Activity; method in brief: as §1
SK-MEL-5 = experiment: Antiproliferative activity against human SK-MEL-5 cells assessed as cell growth at 10 uM; settings: read-out: Activity; method in brief: as §1
TK-10 = experiment: Growth inhibition of human TK10 cells; method in brief: as §4
ACHN [13] = experiment: Growth inhibition of human ACHN cells; method in brief: as §2
CAKI-1 [14] = experiment: Antiproliferative activity against human Caki1 cells assessed as cell growth at 10 uM; settings: read-out: Activity; method in brief: as §1
[15] = read-out: LC50 (the source's name)

`O=C1c2ccccc2C(=O)c2c1ccc1nsnc21` showed a growth at 10 µM (RXF 393 [1]) of 20.1%, a GI50 (BT-549) of 1.63 µM and an LC50 (BT-549) of 6.01 µM. It also gave a TGI (BT-549) of 3.13 µM, a GI50 (LOX IMVI [2]) of 0.82 µM and a TGI (LOX IMVI [2]) of 2.13 µM. For the same compound, the CC50 (LOX IMVI [2]; [15]) was 4.86 µM, the GI50 (HCT-116 [3]) was 1.93 µM and the TGI (HCT-116 [3]) was 5.4 µM. The CC50 (HCT-116 [3]; [15]) was > 100 µM, the growth at 10 µM (UACC-257) was -83.1% and the GI50 [4] was 1.18 µM. The TGI [4] was 3.46 µM, the CC50 [4, 15] was > 100 µM and the GI50 (SK-OV-3) was 7.71 µM. For the same compound, the TGI (SK-OV-3) was 22.5 µM, the CC50 (SK-OV-3; [15]) was 53.4 µM and the GI50 (UO-31) was 1.62 µM. For the same compound, the TGI (UO-31) was 3.12 µM, the CC50 (UO-31; [15]) was 6.01 µM and the growth at 10 µM (SN12C) was -73.3%. The GI50 (HOP-62) was 1.28 µM, the TGI (HOP-62) was 3.31 µM and the CC50 (HOP-62; [15]) was 8.53 µM. The GI50 (CAKI-1 [5]) was 1.61 µM, the TGI (CAKI-1 [5]) was 2.96 µM and the CC50 (CAKI-1 [5]; [15]) was 5.44 µM. For the same compound, the GI50 (EKVX) was 1.55 µM, the TGI (EKVX) was 3.45 µM and the CC50 (EKVX; [15]) was 7.66 µM. For the same compound, the growth at 10 µM (T47D) was -45.5%, the GI50 (NCI-H522) was 1.66 µM and the TGI (NCI-H522) was 3.93 µM. The CC50 (NCI-H522; [15]) was 9.31 µM, the growth at 10 µM (HL-60(TB)) was -21.8% and the growth at 10 µM [6] was -28%. For the same compound, the GI50 (SF-539) was 1.46 µM, the TGI (SF-539) was 2.94 µM and the CC50 (SF-539; [15]) was 5.91 µM. For the same compound, the GI50 (786-0) was 6.17 µM, the TGI (786-0) was 19.3 µM and the CC50 (786-0; [15]) was 50.4 µM. The growth at 10 µM (A498) was 130%, the viability at 100 µM [7] was 17% and the growth at 10 µM (LOX IMVI [8]) was -50.6%. The GI50 (U-251) was 1.61 µM, the TGI (U-251) was 2.96 µM and the CC50 (U-251; [15]) was 5.44 µM. The GI50 (RXF 393 [9]) was 1.75 µM, the TGI (RXF 393 [9]) was 4.4 µM and the CC50 (RXF 393 [9]; [15]) was 14.6 µM. It also gave a GI50 (KM12) of 1.96 µM, a TGI (KM12) of 5.54 µM and a CC50 (KM12; [15]) of 59.7 µM. The GI50 (PC-3) was 3.23 µM, the TGI (PC-3) was > 100 µM and the CC50 (PC-3; [15]) was > 100 µM. For the same compound, the growth at 10 µM (A549) was 104%, the growth at 10 µM (SR) was 4.96% and the growth at 10 µM (HCT-116 [10]) was -50%. The growth at 10 µM (SF-268) was 16.3%, the growth at 10 µM (Malme-3M) was -71.5% and the GI50 (OVCAR-4) was 0.65 µM. The TGI (OVCAR-4) was 2.17 µM, the CC50 (OVCAR-4; [15]) was 5.57 µM and the GI50 (HOP-92) was 2.52 µM. The TGI (HOP-92) was 6.64 µM, the CC50 (HOP-92; [15]) was > 100 µM and the growth at 10 µM (ACHN [11]) was -94.3%. For the same compound, the GI50 (OVCAR-3) was 0.55 µM, the TGI (OVCAR-3) was 2.46 µM and the CC50 (OVCAR-3; [15]) was 11.1 µM. It also gave a GI50 [12] of 1.41 µM, an LC50 [12] of 56 µM and a TGI [12] of 5.02 µM. For the same compound, the growth at 10 µM (OVCAR-8) was -10.1%, the growth at 10 µM (SK-MEL-5) was 8.52% and the GI50 (TK-10) was 2.85 µM. For the same compound, the TGI (TK-10) was 10.9 µM, the CC50 (TK-10; [15]) was 50.4 µM and the GI50 (ACHN [13]) was 1.46 µM. It also gave a TGI (ACHN [13]) of 2.77 µM, a CC50 (ACHN [13]; [15]) of 5.27 µM and a growth at 10 µM (CAKI-1 [14]) of 1.97%.

Source: ChEMBL document CHEMBL1152649, “Synthesis, cytotoxicity and human telomerase inhibition activities of a series of 1,2-heteroannelated anthraquinones and anthra[1,2-d]imidazole-6,11-dione homologues” (2009)
